Assay results reported in ChEMBL document CHEMBL5316304, “Collaborative Virtual Screening Identifies a 2-Aryl-4-aminoquinazoline Series with Efficacy in an In Vivo Model of Trypanosoma cruzi Infection” (J Med Chem, 2023).
≈ marks a conversion by molar mass, not a printed value.

How the values were obtained:
Trypanosoma cruzi = test: Antitrypanosomal activity against intracellular Trypanosoma cruzi infected in human U2OS cells assessed as parasite growth inhibition incubated for 72 hrs by confocal microscopy; assay type: functional, organism-based; conditions: Trypanosoma cruzi, U2OS, 72 h
[1] = Selectivity index, ratio of IC50 for human U2OS cells to IC50 for intracellular Trypanosoma cruzi infected in human U2OS cells; assay type: toxicity, cell-based; conditions: U2OS cells, read-out: Selectivity Index
In short: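 Host U2OS cell counts and intracellular parasite infection ratio were read from the same 72 h DRAQ5-stained confocal imaging assay. CC50 and EC50 came from 4-parameter logistic fits, and the selectivity index is their ratio.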

[2] = Kinetic solubility of compound in aqueous buffer at pH 6.8 incubated for 16 to 24 hrs by HPLC analysis; assay type: physicochemical; conditions: time 16-24 hrs, read-out: Kinetic_solubility
[3] = Intrinsic clearance in mouse liver microsomes at 1 uM incubated for 15 to 30 mins by LC/MS/MS analysis; assay type: ADME, Microsome; conditions: time 15-30 min
[4] = Intrinsic clearance in human liver microsomes at 1 uM incubated for 15 to 30 mins by LC/MS/MS analysis; assay type: ADME, Microsome; conditions: time 15-30 min
[5] = Permeability of compound incubated for 3 hrs by PAMPA assay; assay type: ADME; conditions: read-out: permeability

| SMILES | IC50 (Trypanosoma cruzi) | selectivity ratio [1] | solubility kinetic [2] | intrinsic clearance (CLint) [3] | CLint [4] | Papp at 3 h [5] |
| --- | --- | --- | --- | --- | --- | --- |
| CCn1cc2c(N3CCC(c4ccccn4)C3)nc(-c3ccccn3)nc2n1 (stereo not given) | 1500 nM | 2.3 |  |  |  |  |
| NC(=O)C1CCN(c2nc(-c3ccccn3)nc3ccccc23)C1 (stereo not given) | 23000 nM | 2.2 |  |  |  |  |
| c1ccc(C2CCN(c3nc(-c4ccccn4)nc4ccccc34)C2)cc1 (stereo not given) | 280 nM | 9.7 | 0.7 µg/mL (≈ 1.99 µM) | > 500 µL/min/mg |  |  |
| c1ccc(-c2nc(NCc3nc4ccccc4o3)c3ccccc3n2)nc1 | 2500 nM | 16 |  |  |  |  |
| c1ccc(CN2CCN(c3nc(-c4ccccn4)nc4ccccc34)CC2)cc1 | 450 nM | 27 |  |  |  |  |
| CCn1ccc2nc(-c3ccccn3)nc(N3CCC(c4ccccn4)C3)c21 (stereo not given) | 180 nM | 28 |  |  |  |  |
| c1ccc(-c2nc(Nc3ccc4[nH]ncc4c3)c3ccccc3n2)nc1 | 6200 nM | 3.5 |  |  |  |  |
| N#CC1CCN(c2nc(-c3ccccn3)nc3ccccc23)CC1 | 24000 nM | 2.1 |  |  |  |  |
| c1ccc(-c2nc(NCc3nccs3)c3ccccc3n2)nc1 | 2700 nM | 19 |  |  |  |  |
| Fc1cccc(Nc2nc(-c3ccccn3)nc3ccccc23)c1 | 510 nM | 20 |  |  |  |  |
| c1ccc(-c2nc(N3CCc4ccccc4C3)c3ccccc3n2)nc1 | 720 nM | 6.6 | 10 µg/mL (≈ 29.5 µM) | 464 µL/min/mg | 150 µL/min/mg | 40.8 ×10⁻⁶ cm/s |
| c1ccc(-c2nc(Nc3ccn4nccc4c3)c3ccccc3n2)nc1 | 11000 nM | 2.9 |  |  |  |  |
| c1ccc(CCNc2nc(-c3ccccn3)nc3ccccc23)nc1 | 3400 nM | 14 |  |  |  |  |
| c1ccc(CNc2nc(-c3ccccn3)nc3ccccc23)cc1 | 130 nM | 57 |  |  |  |  |
| Fc1ccc(Nc2nc(-c3ccccn3)nc3ccccc23)cc1 | 1300 nM |  |  |  |  |  |
| CCn1cnc2c(N3CCC(c4ccccn4)C3)nc(-c3ccccn3)nc21 (stereo not given) | 2700 nM | 2.7 |  |  |  |  |

| SMILES | IC50 (Trypanosoma cruzi) | selectivity ratio [1] | solubility kinetic [2] | intrinsic clearance (CLint) [3] | CLint [4] | Papp at 3 h [5] |
| --- | --- | --- | --- | --- | --- | --- |
| CC1CCCN(c2nc(-c3ccccn3)nc3ccccc23)C1 (stereo not given) | 430 nM | 19 | 69 µg/mL (≈ 227 µM) | 452 µL/min/mg | 188 µL/min/mg | 36.4 ×10⁻⁶ cm/s |
| c1ccc(-c2nc(N3CCCC3c3ccccn3)c3ccccc3n2)nc1 (stereo not given) | 1800 nM | 25 |  |  |  |  |
| c1ccc(-c2nc(NCc3cccnc3)c3ccccc3n2)nc1 | 6300 nM | 8 |  |  |  |  |
| OC1(c2ccccc2)CCN(c2nc(-c3ccccn3)nc3ccccc23)C1 (stereo not given) | 35000 nM | 2.8 |  |  |  |  |
| CC(Nc1nc(-c2ccccn2)nc2ccccc12)c1ccccn1 (stereo not given) | 2700 nM | 18 |  |  |  |  |
| Cc1cnc(C)c(Nc2nc(-c3ccccn3)nc3ccccc23)c1 | 14000 nM | 3.6 | 31 µg/mL (≈ 94.7 µM) | 154 µL/min/mg | < 1 µL/min/mg | 20.1 ×10⁻⁶ cm/s |
| CCCN(CCC)c1nc(-c2ccccn2)nc2ccccc12 | 170 nM |  |  |  |  |  |
| c1ccc(CNc2nc(-c3ccccn3)nc3ccccc23)nc1 | 4400 nM | 11 |  |  |  |  |
| c1ccc(-c2nc(N3CCn4ccnc4C3)c3ccccc3n2)nc1 | 27000 nM | 1.9 |  |  |  |  |
| c1ccc(C2CCCN(c3nc(-c4ccccn4)nc4ccccc34)C2)cc1 (stereo not given) | 360 nM | 6.4 | 0.1 µg/mL (≈ 0.273 µM) | 318 µL/min/mg | 205 µL/min/mg | 41.6 ×10⁻⁶ cm/s |
| c1ccc(-c2nc(NCCn3cnc4ccccc43)c3ccccc3n2)nc1 | 8200 nM | 6.1 |  |  |  |  |
| CCC(C)Nc1nc(-c2ccccn2)nc2ccccc12 (stereo not given) | 2100 nM |  |  |  |  |  |
| c1ccc(-c2nc(NCCn3ccnc3)c3ccccc3n2)nc1 | 49000 nM | 1 |  |  |  |  |
| c1ccc(-c2nc(N3CCCCCC3)c3ccccc3n2)nc1 | 100 nM |  |  |  |  |  |
| c1ccc(OC2CCN(c3nc(-c4ccccn4)nc4ccccc34)C2)cc1 (stereo not given) |  | 6.5 | 7.7 µg/mL (≈ 20.9 µM) | > 500 µL/min/mg | 361 µL/min/mg | 43 ×10⁻⁶ cm/s |
| c1ccc(-c2nc(NC3(c4ccccn4)CC3)c3ccccc3n2)nc1 | 4200 nM | 12 | 84 µg/mL (≈ 247 µM) | 24 µL/min/mg | 7 µL/min/mg | 21.9 ×10⁻⁶ cm/s |
